Data on 26 compounds can be found in paper PMC3515842 (Journal of medicinal chemistry, 2012).

A word on the Papp: it is the rate of passage across a membrane or cell layer, normalised by area and donor concentration. A lower Papp goes with slow passage. By inhibition is commonly meant the percentage by which the read-out fell short of the control.

SMILES strings stand for the structures.

One data set has as its target CYP3A4 (Homo sapiens, UniProt P08684). Briefly: CYP3A4 inhibition. It counts as in vitro ADME.
Data set [1] deals with T1, APE1 (Homo sapiens, UniProt P27695). Briefly: enzyme kinetic studies of APE1 incision. It counts as biochemical. Particulars: for KM increase: 5, 10 or 20 µM inhibitor; for mode of inhibition: Lineweaver-Burk analysis; for kcat decrease: only at the high inhibitor concentration.
T1 sequence (P27695 whole entry): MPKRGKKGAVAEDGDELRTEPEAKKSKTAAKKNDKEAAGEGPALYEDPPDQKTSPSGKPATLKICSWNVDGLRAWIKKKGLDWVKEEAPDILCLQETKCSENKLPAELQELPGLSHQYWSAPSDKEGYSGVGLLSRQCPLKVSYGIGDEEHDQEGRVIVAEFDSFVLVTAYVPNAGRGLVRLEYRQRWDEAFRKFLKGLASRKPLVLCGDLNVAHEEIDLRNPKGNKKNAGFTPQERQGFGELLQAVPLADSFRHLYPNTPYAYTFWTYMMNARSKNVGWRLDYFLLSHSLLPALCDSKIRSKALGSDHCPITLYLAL
A further data set concerns the target APE1-DNA complex (Homo sapiens, UniProt P27695). Briefly: electrophoretic mobility shift assay. It counts as binding. Particulars: protein pre-treated with 30 µM inhibitor. The procedure, abridged:
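Recombinant wild-type APE1 (10 ng, ~28 nM) was preincubated 10 min on ice with test compound (1, 3, 10, 30, 100 µM) or 1% DMSO. 32P AP-DNA (100 fmol, 10 nM) was added for 5 min on ice. Complex and free DNA were separated on native 8% PAGE (2 h, 120 V); percent DNA bound was read by phosphorimager.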
Background: In EMSA bound probe runs differently from free probe, usually more slowly.

Another data set is described as follows: Caco-2 permeability. It counts as in vitro ADME. Particulars: human, Caco-2, pH 7.4. On the technique in general: Caco-2 monolayers are a common model of the intestinal barrier.
Data set [2] addresses total AP site incision activity of HeLa whole cell extract (APE1) (Homo sapiens, UniProt P27695). Briefly: HeLa whole cell extract incision assay. It is filed as biochemical. As to conditions: for inhibition at 100 µM: read-out: inhibition of the incision activity of HeLa extracts.
In the next data set the test system is HeLa cells. Briefly: MMS and TMZ potentiation / HeLa cell viability assay. It counts as cell-based, human. As to conditions: for IC50: Homo sapiens, read-out: 50% reduction in cell viability as a single agent; for IC50 / concentration of optimal synergy with MMS and TMZ: 24 h; for potentiation of cytotoxic effects of MMS and TMZ / concentration of optimal synergy with MMS and TMZ: MMS 0.4 mM or TMZ 1 mM. The method, boiled down: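 HeLa cells in DMEM with 10% FBS, seeded at 6K/well and left overnight to attach. Medium was then replaced with fresh medium holding serial dilutions of test compound (5–30 µM), with or without MMS (0.4 mM) or TMZ (1 mM), for 24 h. Viability was read by CellTiter Glo luminescence after 30 min at room temperature, as percent of DMSO control, normalized to 100% per alkylating agent without compound.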

A short description of data set [3]: in vivo PK analysis, IP administration. Particulars: IP 30 mg/kg, CD1 mice, 24 hour observation.
Data set [4] deals with T1, APE1. Put plainly: fluorescence-based qHTS assay of APE1 endonuclease activity. It counts as biochemical. As to conditions: for less activity than the corresponding amide analog (4): relative to 4. For orientation: qHTS replaces the single test concentration by a dilution series.

Chain of total AP site incision activity of HeLa whole cell extract (APE1) (P27695 whole entry): as above
Chain of APE1-DNA complex (P27695 whole entry, one chain of several): as the sequence (P27695 whole entry) above
Chain of CYP3A4 (P08684 whole entry, species assumed): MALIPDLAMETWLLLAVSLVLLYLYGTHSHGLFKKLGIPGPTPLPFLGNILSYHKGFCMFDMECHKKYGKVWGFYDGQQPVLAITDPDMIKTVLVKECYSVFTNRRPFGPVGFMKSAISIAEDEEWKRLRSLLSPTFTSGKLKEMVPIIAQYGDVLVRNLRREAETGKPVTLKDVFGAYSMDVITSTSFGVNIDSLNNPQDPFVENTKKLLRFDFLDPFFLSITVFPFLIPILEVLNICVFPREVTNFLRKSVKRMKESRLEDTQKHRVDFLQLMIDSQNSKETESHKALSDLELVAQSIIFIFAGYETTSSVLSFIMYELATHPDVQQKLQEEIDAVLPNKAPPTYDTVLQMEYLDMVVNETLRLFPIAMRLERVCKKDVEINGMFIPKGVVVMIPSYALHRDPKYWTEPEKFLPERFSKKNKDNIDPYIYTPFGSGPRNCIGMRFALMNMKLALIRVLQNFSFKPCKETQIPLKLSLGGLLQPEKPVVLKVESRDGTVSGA

For `CC(=O)Nc1sc2c(c1-c1nc3ccccc3s1)CCN(C(C)C)C2` [Compound 3, N-(3-(benzo[d]thiazol-2-yl)-6-isopropyl-4,5,6,7-tetrahydrothieno[2,3-c]pyridin-2-yl)acetamide], on CYP3A4, the “CYP3A4 (inh. @ 10 µM)” value amounted to 53%. Moreover, on APE1 [1], the KM increase is at most 4 fold, the mode of inhibition result is “competitive inhibitors” and the kcat decrease entry was “less than 6 fold”. For the same compound, on APE1-DNA complex, the APE1-DNA binary complex result is “essentially absent”. The compound also came in with an apparent permeability (Papp) in the data set “Caco-2 permeability” of 500 ×10⁻⁶ cm/s. Besides, the inhibition at 100 µM in data set [2] was about 100%. In addition, in the data set with HeLa cells, the IC50 was about 15 µM; the “potentiation of cytotoxic effects of MMS and TMZ” value is “greatly potentiated”; the “concentration of optimal synergy with MMS and TMZ” value fell in the range of 5 to 10 µM. In addition, in data set [3], the tolerability entry was “well tolerated by the animals, with no adverse effects noted”.

As for `CC(=O)Nc1sc2c(c1-c1nc3ccccc3s1)CCNC2` [Compound 4], in data set [2], the inhibition at 100 µM is about 100%.

In the case of `CC(=O)Nc1sc2c(c1-c1nc3ccccc3s1)CCN(C(=O)OC(C)(C)C)C2` [Compound 5], at APE1 [4], the “activity against APE1 in the qHTS assay, in words” value (shortened to “activity against APE1”) is recorded as “significant loss of activity”.

Consider `CC(=O)Nc1sc2c(c1-c1nc3ccccc3s1)CCN(C(C)=O)C2` [Compound 8], for which the “activity against APE1” value on APE1 [4] was “significant loss of activity”.

As to `CC(=O)Nc1sc2c(c1-c1ccco1)CCNC2` [Compound 13], the “activity against APE1” value at APE1 [4] is “greatly diminished activity”.

Consider `CC(=O)Nc1sc2c(c1-c1cccs1)CCNC2` [Compound 14], for which the “activity against APE1” value at APE1 [4] is on record as “greatly diminished activity”.

With `CC(=O)Nc1sc2c(c1-c1cc3ccccc3s1)CCNC2` [Compound 15], at APE1 [4], the “activity against APE1” value is given as “greatly diminished activity”.

In the case of `CC(=O)Nc1sc2c(c1-c1cc3ccccc3o1)CCNC2` [Compound 17], the “activity against APE1” value at APE1 [4] was “greatly diminished activity”.

On to `CC(=O)Nc1sc2c(c1-c1ncco1)CCNC2` [Compound 19], for which, on APE1 [4], the “activity against APE1” value is reported as “greatly diminished activity”.

With `CC(=O)Nc1sc2c(c1-c1nccs1)CCNC2` [Compound 20], the “activity against APE1” value at APE1 [4] is given as “greatly diminished activity”.

Regarding `CC(=O)Nc1sc2c(c1-c1nc3ccccc3o1)CCN(C(C)C)C2` [Compound 23], the loss in activity at APE1 [4] (relative to lead compound 3) is given as 10 fold.

On to `CC(=O)Nc1sc2c(c1-c1nc(-c3ccccc3)cs1)CCN(C(C)C)C2` [Compound 24], for which, at APE1 [4], the “activity against APE1” value is “activity comparable to the lead compound”.

`CC(C)(C)C(=O)Nc1sc2c(c1-c1nc3ccccc3s1)CCNC2` [Compound 26]: at APE1 [4], the “activity against APE1” value is “inactive”.

As to `O=C(CCc1ccccc1)Nc1sc2c(c1-c1nc3ccccc3s1)CCNC2` [Compound 30], the “activity against APE1” value at APE1 [4] is “inactive”.

Take `COC(=O)c1sc2c(c1-c1nc3ccccc3s1)CCNC2` [Compound 41]: the “activity against APE1” value on APE1 [4] is reported as “complete loss of activity”.

Turning to `O=C(O)c1sc2c(c1-c1nc3ccccc3s1)CCNC2` [Compound 42], at APE1 [4], the “activity against APE1” value was “complete loss of activity”.

In the case of `Cc1nnc(-c2sc3c(c2-c2nc4ccccc4s2)CCNC3)o1` [Compound 43], the “activity against APE1” value on APE1 [4] was “completely inactive”.

For the compound `Cc1noc(-c2sc3c(c2-c2nc4ccccc4s2)CCNC3)n1` [Compound 44], at APE1 [4], the “activity against APE1” value was “completely inactive”.

For `Cc1nnc(Nc2sc3c(c2-c2nc4ccccc4s2)CCNC3)o1` [Compound 45], on APE1 [4], the “activity against APE1” value is reported as “modest activity” and the “less activity than the corresponding amide analog (4)” value is listed as “approximately 8 fold”.

`Cc1noc(Nc2sc3c(c2-c2nc4ccccc4s2)CCNC3)n1` [Compound 46]: at APE1 [4], the “activity against APE1” value was “modest activity” and the “less activity than the corresponding amide analog (4)” value is recorded as “approximately 8 fold”.

Regarding `CC(=O)Nc1sc2c(c1-c1nc3ccccc3s1)CCOC2` [Compound 47], the “activity against APE1” value at APE1 [4] is “still active against APE1, albeit only at the highest concentration”.

`CC(=O)Nc1sc2c(c1-c1nc3ccccc3s1)CCSC2` [Compound 48]: the “activity against APE1” value at APE1 [4] was “still active against APE1, albeit only at the highest concentration”.

In the case of `CC(=O)Nc1sc2cnccc2c1-c1nc2ccccc2s1` [Compound 50], on APE1 [4], the “activity against APE1” value is “completely inactive”.

Consider `CC(=O)Nc1sc2c(c1-c1nc3ccccc3s1)CNC2` [Compound 52, N-(3-(benzo[d]thiazol-2-yl)-5,6-dihydro-4H-thieno[2,3-c]pyrrol-2-yl)acetamide], for which, at APE1 [1], the KM increase entry was “up to 10 fold”, the mode of inhibition entry was “competitive inhibitors” and the kcat decrease result is on record as “less than 6 fold”. The compound also had an IC50 against APE1 [4] of 3.1 µM. Further, the APE1-DNA binary complex entry at APE1-DNA complex is listed as “essentially absent”. Further, in “Caco-2 permeability”, the apparent permeability coefficient (Papp) was 680 ×10⁻⁶ cm/s. The “inhibition of HeLa whole cell extract AP site incision” value in data set [2] (10 µM inhibitor) is “almost complete inhibition”. For the same compound, in data set [2], the inhibition at 100 µM was about 100%. Further, in the data set on HeLa cells, the IC50 was about 30 µM; the “potentiation of cytotoxic effects of MMS and TMZ” value is given as “greatly potentiated”; the “concentration of optimal synergy with MMS and TMZ” value fell in the range of 10 to 15 µM. Besides, the tolerability entry in data set [3] was “well tolerated by the animals, with no adverse effects noted”.

`CC(=O)Nc1sc2c(c1-c1nc3ccccc3s1)CNCC2` [Compound 53]: the “activity against APE1” value on APE1 [4] was “only modest efficacy”.

As for `CC(=O)Nc1sc2c(c1-c1nc3ccccc3s1)CCN(C(C)C)CC2` [Compound 55], the inhibition at 100 µM in data set [2] is about 100%.
